Assay results as given in article PMC4784479 (Arthritis & rheumatology (Hoboken, N.J.), 2015).
*1 amine or outer side, *2 acyl side, *3 side chain or, on linkers, in order; H or OH if unused. Where a SMILES comes first, the peptide text is derived from it. Bridges are numbered along the chain shown (N, C = ends). Where no end group is shown, it is not given here. [ ]: non-standard residue; d: D form. X1 = O=C(O)C[C@@H](C(=O)[*:2])N(CCCCN[*:3])[*:1]; X2 = C[C@@H](C(=O)[*:2])N(CCCCN[*:3])[*:1]; CO = O=C([*:1])[*:2]

Key:
primary mouse BMCs = assay: In vitro OC differentiation, primary mouse BMCs; assay type: cell-based; settings: SE ligand 65–79*0401 29 μM, Fig. 1J
Summary of the method: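 Primary bone marrow cells from mouse femurs and tibias were plated at 2 × 10^5/well in MEM with 10% FBS and penicillin/streptomycin. They received 10 ng/ml M-CSF alone for 2 d, then 4 d more with 10 ng/ml M-CSF plus 20 ng/ml RANKL, with or without SE ligand 65–79*0401 (29 μM). Cultures were fixed and TRAP-stained. TRAP-positive cells with more than three nuclei were counted. Results are mean ± SEM; Student's t-test.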

DBA/1 mice with CIA = assay: Collagen-induced arthritis; assay type: in vivo, mouse; settings: disease amelioration at ng/kg-range doses; comparison with ref 24–26
[1] = biological target: T1, SE-activated NO signaling (Mus musculus, UniProt P14211); assay: SE ligand-activated NO signaling assay; assay type: cell-based; settings: Linear DKCLA 170 μM, SE ligand 65–79*0401 57 μM, Fig. 1F
T1 sequence (P14211 18-416): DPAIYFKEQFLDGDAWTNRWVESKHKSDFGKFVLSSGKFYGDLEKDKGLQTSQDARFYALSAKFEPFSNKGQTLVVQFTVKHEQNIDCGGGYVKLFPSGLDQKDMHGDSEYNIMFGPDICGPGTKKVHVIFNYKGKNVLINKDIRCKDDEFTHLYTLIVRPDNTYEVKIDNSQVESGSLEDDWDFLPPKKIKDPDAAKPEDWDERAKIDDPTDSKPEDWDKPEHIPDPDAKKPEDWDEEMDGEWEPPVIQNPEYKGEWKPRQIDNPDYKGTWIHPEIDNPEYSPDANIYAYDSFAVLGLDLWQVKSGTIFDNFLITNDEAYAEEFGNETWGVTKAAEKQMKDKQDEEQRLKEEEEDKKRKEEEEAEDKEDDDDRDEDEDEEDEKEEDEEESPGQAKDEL

recombinant mouse CRT = biological target: T2, recombinant mouse CRT (Mus musculus, UniProt P14211); assay: SPR direct interaction with CRT; assay type: binding; settings: immobilized recombinant CRT, Fig. 1A
T2 sequence (P14211 18-416): T1 sequence (P14211 18-416)
Summary of the method: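 Direct binding was measured by SPR on a CM5 chip preconditioned with NaOH, HCl and SDS pulses and activated with EDC/NHS. Recombinant mouse CRT was amine-coupled at 100 μg/ml (about 5500 RU), then ethanolamine-blocked. Analytes were injected at various concentrations at 25°C and 10 μl/min in HEPES pH 7.4 buffer with KCl, CaCl2, ZnCl2 and P-20. Signal was read in real time as resonance units.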

Compound	Incremental SE-activated OC differentiation (primary mouse BMCs)	In vivo potency in CIA relative to emerging drugs (mg/kg-range doses) (DBA/1 mice with CIA)	Inhibition of SE ligand-activated NO signaling [1]	Interaction with CRT (SPR) (recombinant mouse CRT)
CC(C)C[C@@H]1NC(=O)[C@H](CS)NC(=O)[C@H](CCCCN)NC(=O)[C@H](CC(=O)O)N(C(=O)[C@@H](N)Cc2c[nH]c3ccccc23)CCCCNC(=O)NCCCCN([C@@H](C)C(N)=O)C1=O [HS(4–4)c Trp] (H-W[X1]KCL[X2]-NH2; linker 2-6 via CO; N-terminus and C-terminus assumed)	significantly inhibited	1,000,000 fold	–	–
Ac-DKCLA (N-terminus assumed) [DKCLA]	–	–	specifically blocked SE ligand-activated NO signaling	interacted with CRT
